High-throughput results (PubChem)
Only some compounds are listed: those with a hit (about 4% of all), similar ones and a draw of the others.
H9c2 protect: cardioprotection against H2O2-induced cell death, primary screen, uHTS, H9c2 cells, ATPLite luminescence. AID 588492, 2011. hit rate 0.63% among 360,000. H9c2 cardiomyocytes, H2O2 injury protection, 2 h. protection from H2O2 cell death, % at 20 µM;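 active = compounds giving at least 50% protection of heart cells from peroxide-induced death in the single-dose screen, raw or plate-pattern-corrected value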
NR3A LBD binder: binders of NR3A ligand-binding domain, primary screen, biophysical, differential scanning fluorimetry, uHTS; NR3A LBD differential scanning fluorimetry, Tm shift; 0% = protein alone, 100% = glycine-bound protein; hit rate 2.5% among 340,000; AID 1259313, 2017; Glutamate receptor ionotropic, NMDA 3A (GRIN3A) ligand-binding domain; Tm shift relative to glycine control, % at 25 µM;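 active = melting temperature shift of at least 10% of the positive control shift, at one fixed dose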
iPSC survival up: enhancers of single-cell hiPSC survival, primary screen, ATPlite luminescence. 100% = ROCK inhibitor wells, 0% = DMSO. survival enhancement, % at 20 µM. hit rate 0.044% among 360,000. AID 602274, 2012; in the data active = survival enhancement above about 18%;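 also: cells exposed to compounds for 16 hours before the ATP read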
SENP1 FRET inh: human SENP1 catalytic domain inhibitors, primary screen, biochemical, FRET, uHTS; recombinant SENP1 catalytic domain, CyPet-SUMO1-YPet FRET cleavage; hit rate 0.21% among 360,000; AID 624204, 2012; Sentrin-specific protease 1 (Homo sapiens), Q9P0U3; inhibition, % at 10 µM;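 active = inhibition at least 30% at 10 µM, raw YFP signal under a set limit, fluorescence ratio 0.5 to 1.5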
Target sequence (Q9P0U3 419-644 limits assumed): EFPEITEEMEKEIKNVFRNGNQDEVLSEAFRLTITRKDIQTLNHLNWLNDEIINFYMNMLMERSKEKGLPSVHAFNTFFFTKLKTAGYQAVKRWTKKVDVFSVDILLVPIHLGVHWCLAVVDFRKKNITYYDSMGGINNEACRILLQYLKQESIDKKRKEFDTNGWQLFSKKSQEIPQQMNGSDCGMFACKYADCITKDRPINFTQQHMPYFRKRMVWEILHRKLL
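Test system: human SENP1 catalytic domain; medium: Tris pH 8 buffer plus EDTA, NaCl, BME, BSA, NP40, catalase; incubation: 50 min reaction at room temperature; technique: FRET, CFP and YFP emission; controls: no-enzyme low control and enzyme-plus-DMSO high control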
FAS-TE inh: FAS thioesterase domain inhibitors, primary screen, biochemical, fluorescence intensity, uHTS. hit rate 0.67% among 360,000. inhibition, % at 15 µM. recombinant FAS-TE, OMFH fluorogenic substrate, fluorescence endpoint. Fatty acid synthase (Homo sapiens), P49327;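 active = compounds whose normalised, plate-corrected inhibition of enzyme fluorescence in the single-dose primary screen is 50% or more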
Arrestin-AP2 inh: inhibitors of beta-arrestin/AP2 binding, primary screen, biochemical, GPCR trafficking, flow cytometry; beta-arrestin 1 C-terminal peptide binding to AP2 beta2-adaptin appendage (human); FITC-arrestin peptide / GST-AP2 beads; AP2 beta2 appendage carries R879A mutation; inhibition, % at 10 µM; hit rate 0.31% among 340,000; AID 504490, 2011;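 active = inhibition above a set limit, near 3 SD of compounds lacking own fluorescence, cut at about 54% in these data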
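test system = AP2 appendage R879A on GSH beads | buffer or medium = PBS plus Tween 20 (0.05%) and BSA (0.1%) | incubation = 12 min plus 1 h, RT | detection = bead flow cytometry, FITC channel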
FAS-TE conf: FAS thioesterase domain inhibitors, confirmation, biochemical, fluorescence intensity, single concentration; shares compounds with FAS-TE inh; hit rate 45% among 2,300; inhibition, % at 15 µM; recombinant FAS-TE, OMFH fluorogenic substrate;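 active = compounds inhibiting the enzyme by at least 50% at 15 µM in any one of the replicates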
Of the large screens only hits and unclear results are named; the others gave an inactive call (follow-up assays come after a bar, where shown).

CC(C)c1ccc2[nH]c(O)c(N=NC(=O)c3cccc(S(=O)(=O)N4CCCCC4)c3)c2c1	FAS-TE inh 58.2 | FAS-TE conf inactive
CC1CCc2c(C(=O)Oc3cccc(-n4cnnn4)c3)csc2C1 (centres undefined)	FAS-TE inh 85 | FAS-TE conf 56
O=C(c1ccc(Cl)cc1)[C@@H]1[C@@H]2C(=O)N(c3ccccc3)C(=O)[C@@H]2C2c3ccccc3C=NN21 (some centres undefined)	FAS-TE inh 52 | FAS-TE conf inactive
CC(=O)NC(c1ccc(Cl)cc1)c1ccc2cccnc2c1O (centres undefined)	none
Cc1cc(C(=O)NC(C)CCc2ccccc2)ccc1[N+](=O)[O-] (centres undefined)	FAS-TE inh 52 | FAS-TE conf inactive
CCS(=O)(=O)c1ccc(-c2csc(-c3ccc(Cl)cc3)n2)c(Cl)c1Cl	FAS-TE inh 70.6 | FAS-TE conf 52.2
Cc1ccc(SCc2ccc(C(=O)Nc3cccc([N+](=O)[O-])c3C)cc2)cc1	FAS-TE inh 51 | FAS-TE conf inactive
COc1ccc(C(=O)OC(C)C(=O)NC(C)CCc2ccccc2)cc1[N+](=O)[O-] (centres undefined)	FAS-TE inh 59 | FAS-TE conf 32
COc1ccc([N+](=O)[O-])cc1/C=N/NC(=O)CNC(=O)c1cccc(F)c1	FAS-TE inh 70 | FAS-TE conf 75
CCN(C[C@H]1N[C@@](Cc2ccccc2)(C(=O)OC)[C@H]2C(=O)N(Cc3ccccc3)C(=O)[C@@H]12)C(=O)Nc1ccc(Cl)cc1	NR3A LBD binder 17, FAS-TE inh 60 | FAS-TE conf inactive
C[C@H]1COc2cc(N(C)CCO)ccc2S(=O)(=O)N1	none (no result: H9c2 protect, NR3A LBD binder, Arrestin-AP2 inh)
Cc1ccccc1NC(=O)NCCc1ccc(Cl)cc1	none
CCCCCCCCCCCCN1[C@@H](CC(=O)O)c2cc(F)ccc2S1(=O)=O	FAS-TE inh 59.3 | FAS-TE conf 75.0
Cc1ccc(S(=O)(=O)NCCC(=O)Nc2ccc(S(=O)(=O)NC(C)C)cc2)cc1	none
CCc1cccc(OCCn2nc(C(=O)O)c3ccccc3c2=O)c1	none
COc1ccccc1CN1CC(C(=O)NCCc2ccc(C)o2)CCC1=O (centres undefined)	none
CCc1ccc(OC(=O)CN2C(=O)c3ccccc3C2=O)cc1	none
N#Cc1cnc(=S)n(-c2cc(C(F)(F)F)cc(C(F)(F)F)c2)c1N	none (no result: NR3A LBD binder, Arrestin-AP2 inh)
CC1(C)OC2CC3C4CCC5=CC(=O)C=CC5(C)C4(F)C(O)CC3(C)C2(C(=O)CO)O1 (centres undefined)	none (no result: NR3A LBD binder, Arrestin-AP2 inh)
O=C(c1cccc(NS(=O)(=O)c2ccc(F)c(F)c2)c1)N1CCN(C(c2ccccc2)c2ccccc2)CC1	FAS-TE inh 90 | FAS-TE conf inactive
Cc1ccccc1-n1c(SCC(=O)c2c(N)n(C)c(=O)n(C)c2=O)nc2sc3c(c2c1=O)CCCC3	FAS-TE inh 90 | FAS-TE conf inactive
COc1ccc(NC(=O)CN(C)C(=O)CN2C(=O)NC3(CCCCC3)C2=O)cc1	none
NC(=S)N/N=C/c1ccc(-c2ccc(SC(F)F)cc2)o1	FAS-TE inh 55 | FAS-TE conf 39
CC1(C)CC(=O)C=C(c2ccc(COC(=O)c3ccccc3)cc2)C1=O	FAS-TE inh 64.1 (no result: NR3A LBD binder, Arrestin-AP2 inh) | FAS-TE conf 43.2
CCN1CCN(S(=O)(=O)c2ccc(Cl)c(C(=O)N(C)Cc3ccc(C(C)(C)C)cc3)c2)CC1	FAS-TE inh 58.9 | FAS-TE conf 44.8
CNS(=O)(=O)c1cccc(C(=O)OCC(=O)NC(C)CCc2ccccc2)c1 (centres undefined)	none
CCc1ccc(NSc2ccccc2[N+](=O)[O-])cc1	FAS-TE inh 51.2 | FAS-TE conf inactive
COc1cccc(CC2(CO)CCN(Cc3ccc(NC(C)=O)cc3)CC2)c1	none
COc1ccc(OC)c(S(=O)(=O)ON2C(=O)c3ccccc3C2=O)c1	FAS-TE inh 79.1 | FAS-TE conf 66.2
CCn1c(SCC(=O)N2c3ccccc3Sc3ccccc32)nnc1-c1ccco1	none
COc1ccc(Cl)cc1C1=NOC2(CCC2)C(=O)N1Cc1cccc(C#N)c1	none (no result: NR3A LBD binder, Arrestin-AP2 inh)
O=C(CN1CCN(c2cccc(Cl)c2)CC1)Nc1ccc([N+](=O)[O-])cc1C(=O)Nc1ccccc1F	FAS-TE inh 60 | FAS-TE conf inactive
Cc1ccc(CNC(=O)Nc2nnc([C@@H]3C[C@H](O)[C@@H](CO)O3)s2)cc1	none (no result: NR3A LBD binder, Arrestin-AP2 inh)
COc1cc(OC)c(C2=NOC(C(=O)N3CCc4ccccc4C3)C2)cc1Cl (centres undefined)	FAS-TE inh 80 | FAS-TE conf 60
CC(NC(=O)C12CC3CC(CC(C3)C1)C2)C(=O)N/N=C/C1=C(N2CCOCC2)C(=C\c2cccc([N+](=O)[O-])c2)/CC1 (centres undefined)	FAS-TE inh 89 | FAS-TE conf inactive
CC(OC(=O)c1ccc(Cl)c([N+](=O)[O-])c1)C(=O)N1CCN(Cc2ccccc2)CC1 (centres undefined)	FAS-TE inh 73 | FAS-TE conf 54
CC(=O)Nc1ccc(C(=O)NN2C(=O)c3ccccc3C2=O)cc1	none
O=[N+]([O-])c1ccc(Sc2n[nH]c(-c3ccccc3)n2)nc1	FAS-TE inh 52 | FAS-TE conf 64
CCCNC(=O)C1(C)CCCN(CC(=O)c2ccc3c(c2)OCCO3)C1 (centres undefined)	none (no result: NR3A LBD binder, Arrestin-AP2 inh)
COc1ccccc1N1CCN(c2ccc3c(c2)S(=O)(=O)c2cccc(C(=O)NCc4cccc(F)c4)c2C3=O)CC1	FAS-TE inh 64 (no result: NR3A LBD binder, Arrestin-AP2 inh) | FAS-TE conf inactive
COc1cccc(C(=O)Nc2nc(-c3ccncc3)cs2)c1	none
CCN(C[C@H]1N[C@@](C)(C(=O)OC)[C@H]2C(=O)N(Cc3ccccc3)C(=O)[C@@H]12)C(=O)COC	none
COc1cc(-c2ccccc2)nc2ccccc12	none
